From ChEMBL document CHEMBL1123216, “Sustained brain-specific delivery of estradiol causes long-term suppression of luteinizing hormone secretion” (J Med Chem, 1986)

Key:
Format in all cases: functional, organism-based
Rattus norvegicus [1] = test: Serum concentration of estradiol 12 days after intravenous administration in Orchidectomized rats
Summary of the method: (§1)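 Male rats were orchidectomized and 2 weeks later given a single iv dose (2.1 or 3.0 mg/kg, dimethyl sulfoxide vehicle). After decapitation at 12, 18 or 24 days, serum estradiol was measured by a published radioimmunoassay in modified form, in duplicate. Assay sensitivity limit was 20 pg/mL. Values are mean ± SEM, with the number of samples below the limit given per group.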

Rattus norvegicus [2] = test: Serum concentration of LH 24 days after intravenous administration in Orchidectomized rats
Summary of the method: (§2)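 Male rats given a single iv dose (2.1 or 3.0 mg/kg, dimethyl sulfoxide vehicle at 0.5 mL/kg) 2 weeks after orchidectomy. At 12, 18 or 24 days they were killed by decapitation and serum LH was measured by radioimmunoassay, expressed against reference preparation LH-RP-2. Samples assayed in duplicate; mean ± SEM, 6–7 animals per group.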

Rattus norvegicus [3] = test: Serum concentration of LH 18 days after intravenous administration in Orchidectomized rats; summary of the method: as §2
Rattus norvegicus [4] = test: Serum concentration of estradiol 18 days after intravenous administration in Orchidectomized rats; summary of the method: as §1
Rattus norvegicus [5] = test: Serum concentration of estradiol 24 days after intravenous administration in Orchidectomized rats; summary of the method: as §1
Rattus norvegicus [6] = test: Serum concentration of LH 12 days after intravenous administration in Orchidectomized rats; summary of the method: as §2

## C[C@]12CC[C@@H]3c4ccc(O)cc4CC[C@H]3[C@@H]1CC[C@@H]2O
Rattus norvegicus [1]
  Concentration: 0.0293 ng/mL
Rattus norvegicus [2]
  Concentration: 11.6 ng/mL
Rattus norvegicus [3]
  Concentration: 12.1 ng/mL
Rattus norvegicus [4]
  Concentration: < 0.02 ng/mL
Rattus norvegicus [5]
  Concentration: 0.0312 ng/mL
Rattus norvegicus [6]
  Concentration: 12.9 ng/mL

## C[S+](C)[O-]
Rattus norvegicus [1]
  Concentration: 0.0275 ng/mL
Rattus norvegicus [2]
  Concentration: 8.6 ng/mL
Rattus norvegicus [3]
  Concentration: 12.4 ng/mL
Rattus norvegicus [4]
  Concentration: < 0.02 ng/mL
Rattus norvegicus [5]
  Concentration: 0.0244 ng/mL
Rattus norvegicus [6]
  Concentration: 6.8 ng/mL

## CN1C=CCC(C(=O)O[C@H]2CC[C@H]3[C@@H]4CCc5cc(O)ccc5[C@H]4CC[C@]23C)=C1
Rattus norvegicus [1]
  Concentration: 0.0259 ng/mL
Rattus norvegicus [2]
  Concentration: 2.9 ng/mL
Rattus norvegicus [3]
  Concentration: 1.7 ng/mL
Rattus norvegicus [4]
  Concentration: < 0.02 ng/mL
Rattus norvegicus [5]
  Concentration: 0.0241 ng/mL
Rattus norvegicus [6]
  Concentration: 0.8 ng/mL
